High-throughput results as filed in PubChem BioAssay.
TRPC4 potent = allosteric potentiators of mouse TRPC4 channel; HEK293 TRPC4beta/mu-opioid, DAMGO EC20, Fluo-4 Ca2+ flux; active compounds read high; B-score at 10 µM; 310,000 compounds, 0.42% hits;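 active = B-score of calcium response area above 5 SD of library B-scores, with initial fluorescence ratio within 5 SD of library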;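 also: B-score of integrated fluorescence ratio over time as area under calcium response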
Target sequence (Q9QUQ5 whole entry, looked up): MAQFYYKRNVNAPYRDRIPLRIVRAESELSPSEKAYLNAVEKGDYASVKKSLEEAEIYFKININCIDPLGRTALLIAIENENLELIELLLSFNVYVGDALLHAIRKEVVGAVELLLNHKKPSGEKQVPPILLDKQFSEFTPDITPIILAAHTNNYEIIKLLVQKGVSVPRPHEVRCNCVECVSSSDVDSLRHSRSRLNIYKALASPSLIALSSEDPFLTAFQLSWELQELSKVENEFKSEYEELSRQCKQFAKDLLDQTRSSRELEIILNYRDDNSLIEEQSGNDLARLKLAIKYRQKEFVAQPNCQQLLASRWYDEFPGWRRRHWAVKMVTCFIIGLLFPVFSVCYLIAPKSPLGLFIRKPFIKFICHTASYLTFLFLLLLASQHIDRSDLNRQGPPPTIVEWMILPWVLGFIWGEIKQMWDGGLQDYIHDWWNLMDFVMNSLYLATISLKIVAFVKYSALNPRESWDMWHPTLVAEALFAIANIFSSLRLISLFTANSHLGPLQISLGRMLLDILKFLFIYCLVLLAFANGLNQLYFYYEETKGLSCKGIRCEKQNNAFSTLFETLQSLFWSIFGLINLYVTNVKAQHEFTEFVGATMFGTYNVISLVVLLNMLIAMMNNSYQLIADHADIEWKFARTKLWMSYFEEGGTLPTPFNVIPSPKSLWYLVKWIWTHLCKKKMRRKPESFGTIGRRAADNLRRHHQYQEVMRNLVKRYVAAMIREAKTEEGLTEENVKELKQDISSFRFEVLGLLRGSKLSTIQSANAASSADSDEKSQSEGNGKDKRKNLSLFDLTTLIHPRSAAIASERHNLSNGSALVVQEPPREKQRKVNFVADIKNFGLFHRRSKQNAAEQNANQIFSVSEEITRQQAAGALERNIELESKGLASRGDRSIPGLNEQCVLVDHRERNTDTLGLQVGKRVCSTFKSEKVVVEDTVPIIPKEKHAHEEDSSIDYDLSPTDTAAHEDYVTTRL
TRPC4 act = TRPC4 (mouse) channel activation | B-score at 10 µM | 310,000 compounds, 0.49% hits | HEK293 TRPC4beta/mu-opioid, Fluo4 calcium fluorescence; active compounds read high;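 active = B-score above 5 SD of library B-scores, and initial fluorescence ratio not above library mean plus 5 SD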;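 also: positive B-score marks a calcium rise read as TRPC4 activation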
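System – HEK293 cells stably co-expressing mouse TRPC4beta and mu-opioid receptor · Signal – Fluo4 calcium-sensitive dye fluorescence, kinetic, 1 Hz baseline · Benchmarks – buffer (low) and maximal DAMGO (high) · Read-out – B score of integrated fluorescence ratio per well · Incubation – dye loading 45 min room temperature, 110 s kinetic read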
TRPC4 block = TRPC4 (mouse) channel inhibition; HEK293 TRPC4beta/mu-opioid, DAMGO-evoked Fluo4 calcium flux; active compounds read low; B-score at 10 µM; 300,000 compounds, 0.39% hits;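 active = B-score over 3 SD under the library average, no early fluorescence shift, positive overall ratio signal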
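Test system – stable TRPC4beta/mu-opioid receptor HEK293 cells · Probe or stimulus – DAMGO, a submaximal dose followed by a maximal one · Dosing – one concentration per compound · Signal – Fluo4 calcium fluorescence by kinetic imaging, 5 s 1 Hz baseline · Evaluation – per-well B score of integrated baseline-normalized Fluo4 ratio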
TRPC6 inh = blocks the mouse TRPC6 cation channel; Q61143; B-score at 10 µM; HEK293-TRPC6, membrane potential dye, ACh-evoked depolarization; active compounds read low; 310,000 compounds, 1.1% hits;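 active = B-score under library mean minus 3 SD, initial fluorescence not abnormally high, positive integrated signal ratio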;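 also: B-score derived from integrated fluorescence ratio over the kinetic read; more negative B-score means stronger inhibition of depolarization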
TRPC6 activator = activates the mouse TRPC6 cation channel. B-score at 10 µM. Q61143. HEK293-TRPC6 membrane potential dye fluorescence; active compounds read high. AID 2550. 310,000 compounds, 0.13% hits;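 active = B-score of the integrated fluorescence ratio above library mean plus 3 SD, and starting fluorescence ratio within library mean plus 5 SD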;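 also: higher score means more depolarization so channel activation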
TRPC4 spec 2 = second check of whether TRPC6 inhibitors also affect mouse TRPC4 | shares compounds with TRPC6 inh | HEK293 TRPC4/MOR, membrane potential dye fluorescence; channel activated by saturating DAMGO dose | inhibition, % at 10 µM | 920 compounds, 42% hits | AID 2776;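 active = compounds whose fluorescence signal differed from control wells by over 3 SD, either direction, in both duplicate plates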
TRPC4 spec = selectivity of TRPC6 inhibitors: effect on mouse TRPC4. shares compounds with TRPC6 inh. HEK293 TRPC4/mu-opioid, membrane potential fluorescence. activity change, negative = inhibition, % at 10 µM. 920 compounds, 61% hits;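 active = rise or fall in signal beyond 3 SD of buffer-only wells in both replicate plates, either sign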;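 also: integrated kinetic ratio of fluorescence range over baseline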
HEK293 MPD ctr 2-1 = second check of TRPC6 inhibitor effects in parental HEK293 cells. shares compounds with TRPC6 inh. parental HEK293 membrane potential dye fluorescence; maximal acetylcholine challenge after compound addition. signal change vs control, % at 10 µM. 920 compounds, 31% hits. AID 2779;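 active = membrane potential signal moving either way by over 3 SD of the maximum-effect control, in both duplicate plates, meaning non-specific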
HEK293 MPD ctr-1 = counter-screen for TRPC6 inhibitors: effect in parental HEK293 cells; membrane potential signal change, % at 10 µM; shares compounds with TRPC6 inh; 920 compounds, 60% hits; parental HEK293 membrane potential dye fluorescence;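 active = membrane potential signal shifting up or down by more than 3 SD of buffer-only wells, on both duplicate plates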
HEK293 MPD ctr-2 = counter-screen for TRPC6 modulators: effect in parental HEK293 cells | shares compounds with TRPC6 inh | membrane potential dye fluorescence | membrane potential signal change, % at 10 µM | 2,400 compounds, 51% hits | AID 488924;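 active = membrane potential signal moves up or down beyond 5 SD from buffer-only wells, on both duplicate plates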
HEK293 MPD ctr 2-2 = second counter-screen for TRPC6 modulators: effect in parental HEK293 cells | inhibition, % at 10 µM | shares compounds with TRPC6 inh | 2,400 compounds, 14% hits | membrane potential dye fluorescence; after compound, maximal acetylcholine stimulation | AID 488926;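 active = membrane potential signal drops by more than 5 SD from the mean control signal, in both duplicate plates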;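 also: plate controls were acetylcholine ECmax control wells for no effect and buffer only wells for full effect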
TRPC4/MOR mod = tests whether TRPC6 modulators also affect mouse TRPC4. shares compounds with TRPC6 inh. percent change from control (negative = decrease, positive = increase), % at 10 µM. AID 488927. 2,400 compounds, 69% hits. HEK293 TRPC4/mu-opioid, membrane potential fluorescence;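 active = membrane potential signal moved up or down beyond 5 SD of buffer control wells, in both duplicate plates, actives on both sides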;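 also: plate controls were assay buffer wells for no effect and DAMGO maximal-effect wells for full effect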
TRPC4 ctr inh 2 = second check of whether TRPC6 modulators also affect mouse TRPC4; shares compounds with TRPC6 inh; HEK293 TRPC4/mu-opioid, membrane potential dye fluorescence; stimulated with maximal-effect DAMGO; inhibition, % at 10 µM; 2,400 compounds, 55% hits; AID 488928;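 active = drop in membrane potential signal beyond 5 SD of the control wells in both duplicate plates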;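 also: TRPC4 counter screen for TRPC6 hits run under conditions tuned for TRPC6 not TRPC4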
TRPC6 block conf = mouse TRPC6 inhibitor confirmation; shares compounds with TRPC6 inh; HEK293-TRPC6, membrane potential dye, ACh-evoked depolarization; inhibition, % at 10 µM; 3,300 compounds, 43% hits; AID 488960;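 active = fluorescence ratio falls more than 5 SD below the full-stimulation control mean, in both duplicate runs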;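 also: integrated fluorescence ratio of peak minus minimum over baseline after agonist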
TRPC6 act confirm = mouse TRPC6 activator confirmation; shares compounds with TRPC6 inh; HEK293-TRPC6 membrane potential dye fluorescence, FDSS; activation, % at 10 µM; 2,800 compounds, 11% hits;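 active = ratio signal rise beyond 5 SD above unstimulated control wells' mean, seen in both duplicate runs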;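 also: plate controls were buffer EC0 wells for no effect and acetylcholine ECmax response for full effect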
* marks the source's active call; other numbers are inactive results. An excerpt weighted towards active compounds, which were near 2.3% of everything screened.

What do the screens show for `N#CC1=C(N)C(C#N)(C#N)C(c2ccc[nH]2)C2CCCC=C12` (stereo not given)?
TRPC4 potent: inactive; TRPC4 act: inactive; TRPC4 block: inactive; TRPC6 inh: inactive; TRPC6 activator: inactive

What do the screens show for `Cc1ccc(/C=N/NC(=O)c2ccc3ccccc3c2)s1`?
TRPC4 potent: inactive; TRPC4 act: inactive; TRPC4 block: inactive; TRPC6 inh: inactive; TRPC6 activator: inactive

How did CC(Oc1ccc(Cl)cc1Cl)c1nc(-c2ccc(NC(=O)c3cccnc3)cc2)no1 (stereo not given) do in these assays?
TRPC4 potent: inactive; TRPC4 act: inactive; TRPC4 block: inactive; TRPC6 inh: inactive; TRPC6 activator: inactive

How did O=C(c1ccccc1)N1CCN(Cc2ccccc2C(F)(F)F)CC1 do in these assays?
TRPC4 potent: inactive; TRPC4 act: inactive; TRPC4 block: inactive; TRPC6 inh: inactive; TRPC6 activator: 12*; HEK293 MPD ctr-2: inactive; HEK293 MPD ctr 2-2: inactive; TRPC4/MOR mod: 18%*; TRPC4 ctr inh 2: inactive; TRPC6 act confirm: 134%*

What do the screens show for `CCOC(=O)c1c(NC(=O)c2ccc(S(=O)(=O)N(C)CC3CCCO3)cc2)sc2c1CCN(C)C2` (stereo not given)?
TRPC4 potent: inactive; TRPC4 act: inactive; TRPC4 block: inactive; TRPC6 inh: -5.2*; TRPC6 activator: inactive; HEK293 MPD ctr-2: 167%*; HEK293 MPD ctr 2-2: inactive; TRPC4/MOR mod: -30%*; TRPC4 ctr inh 2: inactive; TRPC6 block conf: inactive; TRPC6 act confirm: inactive

Results for N=c1c(C(=O)NC2CCCC2)cc2c(=O)n3ccccc3nc2n1C1CCCC1 ?
TRPC4 potent: inactive; TRPC4 act: inactive; TRPC4 block: inactive; TRPC6 inh: -11*; TRPC6 activator: inactive; HEK293 MPD ctr-2: -144%*; HEK293 MPD ctr 2-2: 62%*; TRPC4/MOR mod: -31%*; TRPC4 ctr inh 2: 58%*; TRPC6 block conf: 56%*; TRPC6 act confirm: inactive

Results for O=C(C1CCN(S(=O)(=O)c2cnc[nH]2)CC1)N(CCc1ccccc1)Cc1ccccc1 ?
TRPC4 potent: inactive; TRPC4 act: inactive; TRPC4 block: inactive; TRPC6 inh: inactive; TRPC6 activator: inactive

What do the screens show for `C=CC[N+](C)(C)CCCNC(=O)/C=N/O`?
TRPC4 potent: inactive; TRPC4 act: inactive; TRPC4 block: inactive; TRPC6 inh: inactive; TRPC6 activator: inactive

Results for Cc1ccc(NC(=O)c2ccc3c(c2)N(CC(=O)NC(C)C)C(=O)C(C)(C)O3)cc1 ?
TRPC4 potent: inactive; TRPC4 act: inactive; TRPC4 block: inactive; TRPC6 inh: inactive; TRPC6 activator: inactive

Results for Fc1ccc(/C=C2\CCCC3=C2Nc2ncnn2C3c2ccc(F)cc2)cc1 (stereo not given) ?
TRPC4 potent: inactive; TRPC4 act: inactive; TRPC4 block: inactive; TRPC6 inh: inactive; TRPC6 activator: inactive

Results for Cc1cn2c(N)c(C=C3C=C(Cl)C(=O)C(Cl)=C3)c(=O)nc2s1 ?
TRPC4 potent: inactive; TRPC4 act: inactive; TRPC4 block: inactive; TRPC6 inh: inactive; TRPC6 activator: 83*; HEK293 MPD ctr-2: active; HEK293 MPD ctr 2-2: 198%*; TRPC4/MOR mod: 360%*; TRPC4 ctr inh 2: inactive; TRPC6 block conf: inactive; TRPC6 act confirm: 430%*

What do the screens show for `CCN(CC)CCCCNc1ncc2cc(-c3cc(OC)cc(OC)c3)c(NC(=O)NC(C)(C)C)nc2n1`?
TRPC4 potent: inactive; TRPC4 act: inactive; TRPC4 block: inactive; TRPC6 inh: -5.5*; TRPC6 activator: inactive; HEK293 MPD ctr-2: inactive; HEK293 MPD ctr 2-2: inactive; TRPC4/MOR mod: inactive; TRPC4 ctr inh 2: 43%*; TRPC6 block conf: 54%*; TRPC6 act confirm: inactive

Results for COCCNC(=S)N(CCc1c(C)[nH]c2ccc(Cl)cc12)Cc1cccnc1 ?
TRPC4 potent: inactive; TRPC4 act: inactive; TRPC4 block: inactive; TRPC6 inh: -7*; TRPC6 activator: inactive; TRPC4 spec 2: inactive; TRPC4 spec: inactive; HEK293 MPD ctr 2-1: inactive; HEK293 MPD ctr-1: inactive; TRPC6 block conf: inactive; TRPC6 act confirm: inactive

What do the screens show for `CCN1CCCC1CNC(=O)C1CCN(Cc2nc(-c3cccc(Br)c3)oc2C)CC1` (stereo not given)?
TRPC4 potent: inactive; TRPC4 act: inactive; TRPC4 block: inactive; TRPC6 inh: -8.9*; TRPC6 activator: inactive; TRPC4 spec 2: 60%*; TRPC4 spec: -18%*; HEK293 MPD ctr 2-1: inactive; HEK293 MPD ctr-1: -240%*; TRPC6 block conf: inactive; TRPC6 act confirm: inactive

How did COc1ccc2ccccc2c1CNCc1ccc(C)cc1 do in these assays?
TRPC4 potent: inactive; TRPC4 act: inactive; TRPC4 block: inactive; TRPC6 inh: -8*; TRPC6 activator: inactive; TRPC4 spec 2: 50%*; TRPC4 spec: 52%*; HEK293 MPD ctr 2-1: inactive; HEK293 MPD ctr-1: 22%*; TRPC6 block conf: 62%*

What do the screens show for `O=C(COc1cccc2cccnc12)N1CCc2ccccc2C1`?
TRPC4 potent: inactive; TRPC4 act: inactive; TRPC4 block: inactive; TRPC6 inh: -6.2*; TRPC6 activator: inactive; HEK293 MPD ctr-2: -126%*; HEK293 MPD ctr 2-2: inactive; TRPC4/MOR mod: -22%*; TRPC4 ctr inh 2: inactive; TRPC6 block conf: inactive; TRPC6 act confirm: inactive
